Screening data deposited in PubChem BioAssay by Johns Hopkins Ion Channel Center.
MrgX1 agonist: agonists of human MrgX1 receptor, primary screen, HEK293 cells, Fluo-4 calcium flux; Fluo-4 calcium fluorescence, agonist mode; stronger effect = higher value; B-score at 10 µM; Mas-related G-protein coupled receptor member X1 (Homo sapiens), Q96LB2; hit rate 0.44% among 310,000;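 active means calcium response B-score plate-corrected fluorescence ratio at least 3 library SD, with starting fluorescence B-score inside 5 SD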
Target sequence (Q96LB2 whole entry, looked up): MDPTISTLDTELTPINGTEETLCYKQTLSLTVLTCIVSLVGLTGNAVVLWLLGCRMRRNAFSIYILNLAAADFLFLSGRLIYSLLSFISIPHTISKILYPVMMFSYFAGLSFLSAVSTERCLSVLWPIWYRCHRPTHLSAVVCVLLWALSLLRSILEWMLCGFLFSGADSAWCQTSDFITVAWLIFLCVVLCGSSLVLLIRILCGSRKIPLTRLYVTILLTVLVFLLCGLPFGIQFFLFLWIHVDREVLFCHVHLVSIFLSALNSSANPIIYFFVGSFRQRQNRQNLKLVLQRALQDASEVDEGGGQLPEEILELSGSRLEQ
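Material – MrgX1-expressing HEK293 cells · Input – 15,000 cells seeded per well · Dosing – compound as first of three additions · Times – overnight seeding, then 1 h dark dye loading · Measured by – kinetic Fluo-4 NW fluorescence of intracellular calcium · Read-out – B-scored fluorescence response ratio · Benchmarks – positive and negative control wells on each plate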
RGS4 block: RGS4 inhibitors, primary screen, cell-based, HEK293 M3R inducible RGS4, calcium flux; Regulator of G-protein signaling 4 (Homo sapiens), P49798; Fluo-4 calcium flux; stronger effect = higher value; triggered by carbachol at its EC20; B-score at 10 µM; hit rate 0.45% among 310,000; AID 463165, 2010;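 active means B-score, a plate-corrected calcium signal, over three deviations above library mean, with baseline fluorescence within five deviations of library mean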;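 further: RGS4 expression induced by doxycycline in cells with stable M3 receptor; B-score is computed from the integrated fluorescence ratio over baseline after carbachol; higher B-score means a larger calcium signal and so more RGS4 inhibition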
Target sequence (P49798 whole entry, looked up): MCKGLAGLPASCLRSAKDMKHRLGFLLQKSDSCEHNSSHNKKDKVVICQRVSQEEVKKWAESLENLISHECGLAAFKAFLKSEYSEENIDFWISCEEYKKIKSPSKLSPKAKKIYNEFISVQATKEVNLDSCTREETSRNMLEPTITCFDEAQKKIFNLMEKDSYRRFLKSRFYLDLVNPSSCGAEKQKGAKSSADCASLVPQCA
MrgX1 antagonist: antagonists of human MrgX1 receptor, primary screen, HEK293 cells, Fluo-4 calcium flux. Mas-related G-protein coupled receptor member X1 (Homo sapiens), Q96LB2. BAM8-22 antagonism; stronger effect = lower value. B-score at 10 µM. hit rate 1.3% among 310,000. AID 588676, 2011;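 active means calcium-response B-score plate-corrected more than 3 library SD below zero, starting fluorescence within 5 deviations, no agonist response on first addition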;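 further: peak minus trough fluorescence over baseline after final BAM8-22 challenge near maximal dose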
MrgX1 PAM: positive allosteric modulators of MrgX1, primary screen, HEK293 cells, Fluo-4 calcium flux. Mas-related G-protein coupled receptor member X1 (Homo sapiens), Q96LB2. FDSS; stronger effect = higher value. B-score at 10 µM. hit rate 0.63% among 310,000. AID 588675, 2011;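 active means plate-corrected calcium response at least 3 library SD above typical, normal starting fluorescence, not activating the receptor alone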;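 further: compound read alongside a low EC10 to EC30 dose of BAM8-22 agonist; peak minus trough fluorescence over baseline measured at the second addition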
RGS4 pot: RGS4 potentiators or activators, primary screen, cell-based, HEK293 M3R inducible RGS4, calcium flux; carbachol calcium flux Fluo4; stronger effect = lower value; AID 463111, 2010; hit rate 0.92% among 310,000; B-score at 10 µM;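 active means B-score of the integrated calcium signal more than 4 SD below the library mean, with starting fluorescence not abnormally high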;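 further: negative B-score means reduced calcium response which marks RGS4 activation or potentiation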
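Also added: carbachol at ECmax as muscarinic agonist stimulus; Assay system: HEK293 cells with stable M3R and inducible RGS4; Timing: overnight RGS4 induction, 30 min dye load 37 °C, 20 min compound RT; Measured by: Fluo4-AM (2 µM) calcium-flux fluorescence, kinetic read.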
A number is an active result; i = inactive; nt = not tested or not shown. Hits are enriched below; roughly 3.5% of the tested compounds scored in any of these assays.

SMILES	MrgX1 agonist	RGS4 block	MrgX1 antagonist	MrgX1 PAM	RGS4 pot
NC(N)=N/N=C/c1ccc(Cl)c(Cl)c1	31	i	i	i	i
COc1ccc(C(=O)c2ccc(Cl)cc2)cc1	i	i	i	i	i
O=C(NC1CC2CCCC(C1)N2C(=S)Nc1ccc(Cl)cc1)C1CC1 (centres undefined)	i	i	i	i	-7
Cc1nc2ccccn2c1C(=O)N=Nc1c(O)n(CCC(C)C)c2ccccc12	i	i	i	i	-7.31
Nc1ncnc2c1ncn2[C@@H]1O[C@H](COP(=O)(O)OP(=O)(O)OP(=O)(O)O)[C@@H](O)[C@H]1O	45	nt	i	i	nt
CC1(C)[C@@H](O)CC[C@]2(C)C3C(O)C=C4[C@H]5C[C@@](C)(C(=O)O)CC[C@]5(C)CC[C@]4(C)[C@]3(C)CC[C@@H]12 (some centres undefined)	28.8	i	i	i	i
O=C(CCc1ccccc1)Nc1nc2n(n1)C(c1ccc(Cl)cc1)CC(=O)N2 (centres undefined)	i	i	i	i	i
COc1ccccc1N(C)S(=O)(=O)c1ccc(C(=O)OCC(=O)NCc2cccs2)cc1	i	i	i	i	i
COc1ccc(NS(=O)(=O)c2cccc(C(=O)NCC(c3ccccc3)N(C)C)c2)cc1 (centres undefined)	i	i	-5	i	i
COc1ccc(S(=O)(=O)N(C)C)cc1NC(=O)CN1C(=O)NC2(CCCC2)C1=O	i	i	i	i	i
Cc1ccc(-c2ccc(CCC(=O)O)n2-c2cccc(C(=O)O)c2)cc1	i	i	i	i	i
CC(C)c1ccccc1NC(=O)COC(=O)c1c2c(nc3ccccc13)CCN(Cc1ccccc1)C2	i	i	i	i	-8.12
CC(=O)Nc1ccc(C(=O)N/C(=C/c2ccccc2)C(=O)NCc2ccco2)cc1	i	i	i	i	i
Cc1ccc2sc(N(CCCN(C)C)C(=O)c3ccc(Br)s3)nc2c1C	i	i	i	i	i
CCCC(=O)OCCNC(=O)c1cc2ccccc2oc1=O	i	i	-5.39	i	i
Cc1c(/C=N/NC(=O)c2ccccc2O)c2ccccn2c1C(=O)c1ccc(F)cc1	i	i	-7.1	i	i
CC1(C)C=Cc2cc(-c3coc4cc(O)cc(O)c4c3=O)cc(O)c2O1	i	i	-5.3	i	i
Clc1ccc(CSc2ncn(-c3ccccc3)n2)cc1	i	i	i	i	-7.2
O=c1c2ccccc2nc(COc2ccccc2)n1/N=C/c1ccc(O)cc1O	i	i	i	i	-7.81
COc1ccc(C(=O)Nc2ccc(-c3nnn(CC(=O)NCc4ccco4)n3)cc2)cc1	i	i	i	i	i
CN1CCN(C(=O)CSc2nc3ccc(NC(=O)c4ccccc4F)cc3s2)CC1	i	i	i	i	i
COc1ccc(-c2c[n+](CC(=O)OC3CC(C)CCC3C(C)C)c3n2CCC3)cc1 (centres undefined)	i	i	-4.9	i	-7
CCN1CCN(c2ccc(S(=O)(=O)N3CCOCC3)cc2NC(=O)c2ccc(F)cc2Cl)CC1	i	i	i	i	i
C=C1CC(C(=O)N/N=C/c2ccc(O)cc2)C1	i	i	-5.85	i	i
COc1ccc(C2NC(=O)NC(O)(C(F)(F)F)C2C(=O)c2ccc(C)cc2)cc1 (centres undefined)	i	i	i	i	-7.56
SMILES	MrgX1 agonist	RGS4 block	MrgX1 antagonist	MrgX1 PAM	RGS4 pot
Nc1nnnn1/N=C/c1ccccc1OCc1ccc(Cl)cc1	i	i	i	i	i
CC(=O)NCCC(=O)Nc1ccc(C)c(F)c1	i	i	i	i	i
Cc1ccc(S(=O)(=O)Oc2ccc(/C=C3\C(=N)N4N=C(S(C)(=O)=O)SC4=NC3=O)cc2)cc1	i	i	i	i	i
C/C(Cl)=C/CSc1nn2c(=O)c3ccccc3nc2s1	i	i	i	7.8	i
Cc1ccc2[nH]c3c(N4CCCCCC4)ncnc3c2c1	nt	i	nt	nt	i
Cc1ccc(NC(=O)CN2C(=O)S/C(=C/c3ccc(-c4cc(C(=O)O)ccc4C)o3)C2=O)cc1C	i	i	i	i	i
COc1cc(S(=O)(=O)Nc2ccc(C)cc2)ccc1N=Cc1c(C)[nH]n(-c2ccc(C)cc2)c1=O	i	i	i	i	i
O=C(Nc1nc(-c2ccccc2)cs1)c1ccc(N2CCOCC2)c([N+](=O)[O-])c1	i	i	-7.37	i	i
O=S(=O)(c1cc(Cl)ccc1Cl)N1CC2CCCN2c2ccc(C(F)(F)F)cc21 (centres undefined)	i	i	i	i	-7.13
O=C(c1c(F)cccc1F)N(C1CCCCC1)C1CCCCC1	i	i	i	i	i
O=C(COC(=O)CNC(=O)c1ccc(Cl)c([N+](=O)[O-])c1)NC(=O)c1ccccc1	i	i	i	i	i
O=S(=O)(c1ccccc1)N1N=C(c2cccs2)CC1c1ccc(F)cc1 (centres undefined)	i	i	i	i	i
N=C1/C(=C\c2ccc(OC(=O)c3ccco3)cc2)C(=O)N=C2SC=NN12	nt	i	nt	nt	i
CCCCCCCCCCCCOC(=O)C[N+](C)(C)C	i	i	i	i	-8.95
CCOC(=O)c1cc2sccc2n1Cc1ccccc1	i	i	i	i	i
O=C(CCCN1C(=O)/C(=C\c2cccs2)SC1=S)Nc1cccnc1	i	i	i	i	i
COc1ccc(C(=O)/C=C2/C(=O)Nc3ccccc32)cc1OC	i	12	i	i	i
COc1ccc(C(=O)c2ccc(Cl)c([N+](=O)[O-])c2)cc1	i	i	i	7	i
Cc1cc(C)n2nc(C(=O)Nc3nccs3)nc2n1	i	i	i	i	i
CC1(NC(=O)CC[N+](C)(C)CCO)CS(=O)(=O)CC1S(=O)(=O)[O-] (centres undefined)	i	i	-5.3	i	i
Cc1cccc(N=C2C(=O)Nc3c(Cl)cccc32)c1	28	i	i	i	i
CC(C)C[C@H](NC(=O)c1[nH]cnc1C(=O)Nc1ccc(CNC(=O)OC(C)(C)C)cc1)C(=O)OC(C)(C)C	i	i	i	i	-7.04
O=C1/C(=C/c2ccco2)CCC1C1CCCC1 (centres undefined)	i	i	i	i	i
COc1cc(-c2noc(C)c2/C=C/c2ccc(C(=O)O)cc2)cc(OC)c1OC	i	i	i	i	i
CCOC(=O)/C(C#N)=N/Nc1ccc(S(=O)(=O)N2CCc3ccccc32)cc1	i	i	-4.52	i	i
SMILES	MrgX1 agonist	RGS4 block	MrgX1 antagonist	MrgX1 PAM	RGS4 pot
Cc1cccc(CSc2nc3c(c(-c4cccs4)c2C#N)CN(C)CC3)c1	i	i	i	8.74	i
COc1ccc2nc(/N=C/c3c(C)[nH]n(-c4ccc(C)cc4)c3=O)sc2c1	i	i	i	i	i
CCOC(=O)[C@H](CCc1ccccc1)N[C@@H](C)C(=O)N1[C@H](C(=O)O)C[C@@H]2CCC[C@@H]21	i	i	i	i	i
CC(CNC(=O)c1cccs1)c1ccc([N+](=O)[O-])cc1 (centres undefined)	i	i	-4.6	i	i
CC(C)OC(=O)Nc1ccc2c(c1)N(C(=O)N1CCN(C)CC1)c1ccccc1CC2	i	i	i	i	i
Cc1cc2c(=O)oc(-c3ccc(F)cc3)nc2s1	i	i	-23	i	i
